The source made the active and inactive calls.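 Rule for the calls: active = inhibition of diacylglycerol lipase beta of at least 50% in a gel probe-labeling test; inactive = inhibition under 50%.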

The source of these data is PubChem BioAssay AID602302 (The Scripps Research Institute Molecular Screening Center, 2012).

The target of the assay is Diacylglycerol lipase-beta (Mus musculus) (UniProt Q91WC9). The assay is described as follows: mouse DAGLb inhibition, probe-labelling competition – biochemical, in-gel fluorescence, HEK293T membranes, overexpressed mouse DAGLb, set 1, late-stage follow-up (AID 602302). As to conditions: HEK293T membrane overexpressing mouse DAGLb, gel ABPP fluorescence; at 0.1 µM; active compounds read high. The gist of the method:
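Buffer or medium – Dulbecco's PBS (DPBS) · Test system – membrane proteome of transiently transfected HEK293T cells, overexpressed mouse DAGLb · Quantity – membrane protein at 0.3 mg/mL · Doses – single compound dose of 100 nM (0.1 µM) final · Timing – 30 min compound plus 30 min probe, 37 °C · Reagent – fluorescent probe HT-01 at 1 µM final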

Sequence of Diacylglycerol lipase-beta (Mus musculus) (Q91WC9 whole entry, looked up): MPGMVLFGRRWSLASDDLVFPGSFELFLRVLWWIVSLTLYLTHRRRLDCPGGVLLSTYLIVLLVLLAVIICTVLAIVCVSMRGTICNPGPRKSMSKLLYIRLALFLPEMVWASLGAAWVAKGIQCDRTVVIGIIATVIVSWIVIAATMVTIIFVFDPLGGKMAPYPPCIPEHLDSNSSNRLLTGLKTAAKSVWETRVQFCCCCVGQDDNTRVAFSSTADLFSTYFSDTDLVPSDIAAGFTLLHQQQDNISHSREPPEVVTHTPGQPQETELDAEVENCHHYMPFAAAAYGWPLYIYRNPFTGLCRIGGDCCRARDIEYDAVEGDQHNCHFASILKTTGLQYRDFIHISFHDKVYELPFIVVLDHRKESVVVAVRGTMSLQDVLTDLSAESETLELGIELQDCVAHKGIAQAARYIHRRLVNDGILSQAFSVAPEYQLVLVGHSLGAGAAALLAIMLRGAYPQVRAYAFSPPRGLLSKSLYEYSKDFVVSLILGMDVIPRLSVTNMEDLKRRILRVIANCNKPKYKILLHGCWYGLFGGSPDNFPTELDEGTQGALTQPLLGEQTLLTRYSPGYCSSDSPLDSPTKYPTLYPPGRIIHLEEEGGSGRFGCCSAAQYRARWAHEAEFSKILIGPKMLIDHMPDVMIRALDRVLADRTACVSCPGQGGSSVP

A word on the inhibition: it is the change of the read-out against control, counted positive when it falls. Turning to `O=C(N(CCc1ccccc1)Cc1ccco1)n1cc(-c2ccc(OC(F)(F)F)cc2)nn1`, the inhibition is 71%.
The result for `O=C(N1CCCCC1Cc1ccccc1)n1cc(-c2ccc(-c3cccc(CO)c3)cc2)nn1` (stereo not given) reads 11% (inactive); that for `O=C(N1CCCCC1Cc1ccccc1)n1cc(-c2ccc(-c3ccccc3CO)cc2)nn1` (stereo not given), 67%; that for `O=C(N1CCCCC1Cc1ccccc1)n1cc(-c2ccc(OC(F)(F)F)cc2)nn1` (stereo not given), 52%.
The result for `O=C(N1CCCCC1Cc1ccccc1)n1ncc(-c2ccc(OC(F)(F)F)cc2)n1` (stereo not given) reads 0% (inactive); that for `O=C(N1CCCCC1Cc1ccccc1)n1cc(-c2ccc(Br)cc2)nn1` (stereo not given), 68%; that for `O=C(N1CCCCC1Cc1ccccc1)n1cc(-c2ccc(-c3ccccc3OC(F)(F)F)cc2)nn1` (stereo not given), 59%.
The result for `O=C(N1CCCCC1Cc1ccccc1)n1cc(-c2ccc(-c3cccc(C(F)(F)F)c3)cc2)nn1` (stereo not given) reads 44% (inactive); that for `O=C(N1CCCCC1Cc1ccccc1)n1cc(-c2ccc(-c3ccccc3C(F)(F)F)cc2)nn1` (stereo not given), 59%; that for `O=C(N1CCCCC1Cc1ccccc1)n1cc(-c2ccc(-c3ccoc3)cc2)nn1` (stereo not given), 52%.
With `O=C(N1CCCCC1Cc1ccccc1)n1cc(-c2ccc(-c3ccc(OC(F)(F)F)cc3)cc2)nn1` (stereo not given), the inhibition is 38% (inactive).
For `CC(C)(C)OC(=O)NCCCCCN(CCc1ccccc1)C(=O)n1cc(-c2ccc(OC(F)(F)F)cc2)nn1` the value was 73%; for `O=C(N1CCCCC1Cc1ccccc1)n1cc(-c2cc(F)cc(F)c2)nn1` (stereo not given), 55%; for `O=C(c1ccc(-c2ccc(-c3cn(C(=O)N4CCCCC4Cc4ccccc4)nn3)cc2)cc1)N1CCCCC1` (stereo not given), 10% (inactive).
For `O=C(N1CCCCC1Cc1ccccc1)n1cc(-c2ccc(-c3ccc4c(c3)OCO4)cc2)nn1` (stereo not given) the value was 18% (inactive).
The result for `O=C(N1CCCCC1Cc1ccccc1)n1cc(-c2ccccc2-c2ccccc2)nn1` (stereo not given) reads 18% (inactive); that for `O=C(N1CCCCC1Cc1ccccc1)n1cc(-c2ccc(-c3ccc(C(F)(F)F)cc3)cc2)nn1` (stereo not given), 31% (inactive).
With `O=C(N1CCCCC1Cc1ccccc1)n1ncc(C(O)(c2ccccc2)c2ccccc2)n1` (stereo not given), the inhibition was 9% (inactive).
The result for `O=C(N1CCCCC1Cc1ccccc1)n1cc(-c2ccc(-c3ccccc3)cc2)nn1` (stereo not given) reads 61%; that for `Cc1ccccc1-c1ccc(-c2cn(C(=O)N3CCCCC3Cc3ccccc3)nn2)cc1` (stereo not given), 63%; that for `COc1ccccc1-c1ccc(-c2cn(C(=O)N3CCCCC3Cc3ccccc3)nn2)cc1` (stereo not given), 55%.
Take `O=C(N1CCCCC1Cc1ccccc1)n1cc(-c2cccc(-c3ccccc3)c2)nn1` (stereo not given): the inhibition is 27% (inactive).
For `O=C(N1CCCCC1Cc1ccccc1)n1cc(-c2ccc(-c3ccccc3Cl)cc2)nn1` (stereo not given), the inhibition is 66%.
As to `CC(C)CN(CCc1ccccc1)C(=O)n1cc(-c2ccc(OC(F)(F)F)cc2)nn1`, the inhibition was 70%.
For `O=C(c1ccc(-c2cn(C(=O)N3CCCCC3Cc3ccccc3)nn2)cc1)N1CCCCC1` (stereo not given) the value was 41% (inactive).
